Data as given in ChEMBL document CHEMBL2434895, “Design and application of a rigid quinazolone scaffold based on two-face Bim α-helix mimicking” (Eur J Med Chem, 2013).
pKi: −log10 of the molar value.

What was measured:
[1] = molecular target: Induced myeloid leukemia cell differentiation protein Mcl-1 (Homo sapiens, UniProt Q07820); assay: Displacement of FAM-Bid BH3 peptide from recombinant Mcl-1 (unknown origin) expressed in Escherichia coli BL21 after 10 mins by fluorescence polarization assay
Chain of Induced myeloid leukemia cell differentiation protein Mcl-1 (Q07820 whole entry): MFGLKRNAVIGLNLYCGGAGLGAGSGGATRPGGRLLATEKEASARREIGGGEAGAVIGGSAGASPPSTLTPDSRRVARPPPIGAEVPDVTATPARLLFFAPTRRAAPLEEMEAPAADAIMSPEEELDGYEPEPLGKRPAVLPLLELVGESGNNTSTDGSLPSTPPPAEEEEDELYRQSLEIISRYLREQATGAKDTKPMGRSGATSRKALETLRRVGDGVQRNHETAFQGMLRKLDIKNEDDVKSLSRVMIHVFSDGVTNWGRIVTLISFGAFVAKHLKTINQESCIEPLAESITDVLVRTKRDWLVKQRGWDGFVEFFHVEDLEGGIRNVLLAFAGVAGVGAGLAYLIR
How it was run: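 Mcl-1 FP competition: 55 nM protein with 20 nM FAM-Bid BH3 peptide in 25 mM Tris pH 8.0, 150 mM NaCl, 2 min preincubation. Compounds added as serial dilutions from 10 mM DMSO stock, 10 min incubation, polarization measured. Tracer Kd 13 nM. Ki derived by Wang FP-assay equation.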

[2] = molecular target: Apoptosis regulator Bcl-2 (Homo sapiens, UniProt P10415); assay: Displacement of FAM-Bid BH3 peptide from recombinant Bcl-2 (unknown origin) expressed in Escherichia coli BL21 after 10 mins by fluorescence polarization assay
Chain of Apoptosis regulator Bcl-2 (P10415 whole entry): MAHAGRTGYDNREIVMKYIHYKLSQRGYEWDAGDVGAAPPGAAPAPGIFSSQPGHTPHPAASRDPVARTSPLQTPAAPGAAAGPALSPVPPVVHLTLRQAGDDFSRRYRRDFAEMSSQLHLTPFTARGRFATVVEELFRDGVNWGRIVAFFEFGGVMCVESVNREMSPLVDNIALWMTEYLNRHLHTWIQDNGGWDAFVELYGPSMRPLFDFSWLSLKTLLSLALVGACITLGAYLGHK

pKi [1] | pKi [2] | Structure (SMILES)
5.92 | 5.88 | O=C1c2ccccc2C(=O)c2c1cc(O)c(O)c2O
6.22 | 5.95 | CC(C)c1ccc(O)c(Cn2c(-c3ccccc3)nc3c(O)c(O)c(O)cc3c2=O)c1
5.70 | 5.72 | CCCCNC(=O)c1cc(O)c(O)c(O)c1NC(=O)c1ccccc1
5.55 | 5.88 | O=C(Nc1c(C(=O)NCc2ccccc2)cc(O)c(O)c1O)c1ccccc1
5.49 | 5.09 | O=C(Nc1c(C(=O)NCCCc2ccccc2)cc(O)c(O)c1O)c1ccccc1
5.22 | 5.03 | O=c1[nH]cnc2c(O)c(O)c(O)cc12
5.92 | 6.02 | O=c1c2cc(O)c(O)c(O)c2nc(-c2ccccc2)n1Cc1ccccc1
6.91 | 6.75 | Cc1ccc(O)c(Cn2c(-c3ccccc3)nc3c(O)c(O)c(O)cc3c2=O)c1
